Results reported in ChEMBL document CHEMBL1806459, “Discovery of N-(1-ethylpropyl)-[3-methoxy-5-(2-methoxy-4-trifluoromethoxyphenyl)-6-methyl-pyrazin-2-yl]amine 59 (NGD 98-2): an orally active corticotropin releasing factor-1 (CRF-1) receptor antagonist” (J Med Chem, 2011).
Calls of active or inactive are those of the source.

Columns and labels:
[1] = system: Rattus norvegicus; test: Decrease in restrained-stress induced […] release in plasma of Sprague-Dawley rat at 10 mg/kg, po pretreated with compound for 3 hrs by radioimmunoassay; format: functional, organism-based; set-up: dose 10 mg/kg
Procedure, shortened: (§1)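 Rats orally pretreated, then restrained for 10 min to induce stress. Plasma ACTH measured and compared with vehicle/no-stress and vehicle/stress groups.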

[2] = Inhibition of adenosine transporter at 4 uM
Procedure, shortened: (§2)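 Single-concentration screen within a 69-target selectivity panel. The test concentration was 4 μM, a level set by the compound's limited aqueous solubility.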

[3] = Inhibition of phosphodiesterase 4 at 4 uM; procedure, shortened: as §2
[4] = Bioavailability in rat at 1 mg/kg, […]; format: ADME, organism-based; settings: in vivo
Procedure, shortened: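 Rat PK with paired iv and oral dosing, vehicle 2% Vitamin E TPGS. Clearance and Vss from the iv arm; oral bioavailability F from comparing exposure after oral and iv doses.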

[5] = target: Sodium-dependent noradrenaline transporter (Homo sapiens) (UniProt P23975); test: Inhibition of norepinephrine transporter at 4 uM; procedure, shortened: as §2
Chain of Sodium-dependent noradrenaline transporter (Homo sapiens) (P23975 whole entry): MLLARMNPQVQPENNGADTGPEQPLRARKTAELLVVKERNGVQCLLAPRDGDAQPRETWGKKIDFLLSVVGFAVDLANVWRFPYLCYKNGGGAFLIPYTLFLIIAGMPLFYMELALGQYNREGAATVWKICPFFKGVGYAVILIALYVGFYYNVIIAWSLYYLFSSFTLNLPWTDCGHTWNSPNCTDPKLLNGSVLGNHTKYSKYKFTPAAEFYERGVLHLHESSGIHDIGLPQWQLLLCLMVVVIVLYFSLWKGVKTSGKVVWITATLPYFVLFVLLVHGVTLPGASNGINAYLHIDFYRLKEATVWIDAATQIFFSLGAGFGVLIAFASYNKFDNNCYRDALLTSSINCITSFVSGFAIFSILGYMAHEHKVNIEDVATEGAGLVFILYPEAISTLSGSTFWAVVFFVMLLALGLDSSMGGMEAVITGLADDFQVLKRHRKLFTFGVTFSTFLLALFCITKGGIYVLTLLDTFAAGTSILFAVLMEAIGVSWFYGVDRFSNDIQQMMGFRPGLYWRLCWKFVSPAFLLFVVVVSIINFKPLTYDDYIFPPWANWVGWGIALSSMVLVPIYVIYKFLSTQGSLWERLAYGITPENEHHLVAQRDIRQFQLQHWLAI

[6] = Inhibition of DHP calcium channel at 4 uM
Procedure, shortened: (§3)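 Selectivity panel of 69 targets, test compound at 4 μM, a level set by aqueous solubility limits; percent inhibition recorded per target.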

[7] = target: Adenosine receptor A1 (Homo sapiens) (UniProt P30542); test: Inhibition of adenosine A1 receptor at 4 uM; procedure, shortened: as §2
Chain of Adenosine receptor A1 (Homo sapiens) (P30542 whole entry): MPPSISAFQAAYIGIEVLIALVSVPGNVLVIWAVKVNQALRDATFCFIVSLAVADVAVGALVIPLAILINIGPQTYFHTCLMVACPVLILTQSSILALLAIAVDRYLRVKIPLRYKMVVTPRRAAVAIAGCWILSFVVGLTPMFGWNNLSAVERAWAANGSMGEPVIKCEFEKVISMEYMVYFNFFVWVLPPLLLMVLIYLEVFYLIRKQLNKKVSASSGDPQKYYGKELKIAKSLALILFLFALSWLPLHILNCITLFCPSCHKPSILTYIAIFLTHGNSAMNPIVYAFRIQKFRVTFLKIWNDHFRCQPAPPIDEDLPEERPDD

[8] = system: Rattus norvegicus; test: Decrease in restrained-stress induced […] release in plasma of po dosed Sprague-Dawley rat pretreated with compound for 3 hrs by radioimmunoassay; format: functional, organism-based; procedure, shortened: as §1
[9] = target: Epidermal growth factor receptor (Homo sapiens) (UniProt P00533); test: Inhibition of EGFR receptor at 4 uM; procedure, shortened: as §3
Chain of Epidermal growth factor receptor (Homo sapiens) (P00533 whole entry): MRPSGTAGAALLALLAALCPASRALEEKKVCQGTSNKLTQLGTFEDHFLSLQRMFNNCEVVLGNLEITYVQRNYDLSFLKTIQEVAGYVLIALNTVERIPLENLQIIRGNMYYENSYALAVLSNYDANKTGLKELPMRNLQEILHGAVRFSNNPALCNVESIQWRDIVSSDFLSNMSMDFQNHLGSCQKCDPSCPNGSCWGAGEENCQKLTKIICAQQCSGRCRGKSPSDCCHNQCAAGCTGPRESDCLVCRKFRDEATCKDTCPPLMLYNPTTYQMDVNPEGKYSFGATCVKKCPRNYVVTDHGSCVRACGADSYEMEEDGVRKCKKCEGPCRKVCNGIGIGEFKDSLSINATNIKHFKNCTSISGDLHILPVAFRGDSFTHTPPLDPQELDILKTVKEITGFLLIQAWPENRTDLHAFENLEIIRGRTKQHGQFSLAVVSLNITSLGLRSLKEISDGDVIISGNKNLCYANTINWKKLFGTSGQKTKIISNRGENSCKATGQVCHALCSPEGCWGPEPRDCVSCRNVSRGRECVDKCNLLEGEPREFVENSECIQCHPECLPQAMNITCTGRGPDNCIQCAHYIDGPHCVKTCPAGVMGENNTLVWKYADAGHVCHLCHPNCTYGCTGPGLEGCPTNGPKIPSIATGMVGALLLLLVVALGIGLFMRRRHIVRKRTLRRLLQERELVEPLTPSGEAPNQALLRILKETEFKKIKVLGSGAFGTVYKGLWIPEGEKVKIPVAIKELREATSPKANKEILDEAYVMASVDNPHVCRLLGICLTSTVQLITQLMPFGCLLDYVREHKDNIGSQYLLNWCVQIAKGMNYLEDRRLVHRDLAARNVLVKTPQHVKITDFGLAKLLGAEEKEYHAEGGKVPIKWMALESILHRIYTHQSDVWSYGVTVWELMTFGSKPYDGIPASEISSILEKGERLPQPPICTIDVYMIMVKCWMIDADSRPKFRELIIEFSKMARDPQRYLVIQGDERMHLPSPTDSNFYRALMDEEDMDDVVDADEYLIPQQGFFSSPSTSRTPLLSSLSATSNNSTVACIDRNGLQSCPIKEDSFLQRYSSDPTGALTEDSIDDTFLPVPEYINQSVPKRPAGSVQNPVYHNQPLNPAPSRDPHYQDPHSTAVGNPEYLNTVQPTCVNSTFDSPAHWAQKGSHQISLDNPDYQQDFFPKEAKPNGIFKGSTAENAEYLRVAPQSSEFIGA

[10] = Ratio of drug level in brain to plasma of rat at 1 mg/kg, iv; format: ADME, organism-based; set-up: dose 1 mg/kg, route intravenous; settings: read-out: BPR
Procedure, shortened: (§4)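 Rat pharmacokinetics: compounds given iv (1 or 3 mg/kg) and po (5 or 10 mg/kg) in 2% Vitamin E TPGS (tocopheryl polyethylene glycol 1000 succinate). Plasma sampled over 24 h for Cmax, Tmax, AUC0–24 h, T1/2, clearance, Vss and oral bioavailability. Brain to plasma ratio also measured.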

[11] = target: T1, Corticotropin-releasing factor receptor 1 (Homo sapiens, UniProt P34998); test: Inhibition of human CRF-1 receptor expressed in human IMR-32 cells assessed as effect on cAMP production by ELISA in presence of 3 nM CRF; format: functional, cell-based
T1 sequence (P34998 whole entry): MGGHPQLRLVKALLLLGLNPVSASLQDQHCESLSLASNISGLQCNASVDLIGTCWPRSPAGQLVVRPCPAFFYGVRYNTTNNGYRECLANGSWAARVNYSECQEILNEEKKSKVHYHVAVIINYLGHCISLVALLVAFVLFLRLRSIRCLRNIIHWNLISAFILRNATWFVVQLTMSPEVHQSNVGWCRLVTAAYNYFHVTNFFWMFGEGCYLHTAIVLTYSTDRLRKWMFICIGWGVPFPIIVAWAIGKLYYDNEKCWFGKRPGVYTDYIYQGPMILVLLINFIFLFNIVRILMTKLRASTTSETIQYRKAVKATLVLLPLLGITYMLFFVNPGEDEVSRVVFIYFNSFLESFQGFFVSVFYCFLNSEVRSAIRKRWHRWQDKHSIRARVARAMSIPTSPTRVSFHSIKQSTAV

[12] = Clearance in rat at 10 mg/kg, po; format: ADME, organism-based; set-up: dose 10 mg/kg, route oral; settings: in vivo
[13] = system: Rattus norvegicus; test: AUC (0 to 24 hrs) in rat at 1 mg/kg, iv; format: ADME, organism-based, Plasma; set-up: time < 24 hr, dose 1 mg/kg, route intravenous; settings: in vivo
Procedure, shortened: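 Rat PK, intravenous arm of a paired iv/po study. Dosed in 2% Vitamin E TPGS (tocopheryl polyethylene glycol 1000 succinate). Parameters derived from plasma: Cmax, AUC0–24 h, terminal T1/2.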

[14] = Cmax in rat at 10 mg/kg, po; format: ADME, organism-based; set-up: dose 10 mg/kg, route oral; settings: in vivo
[15] = Inhibition of phosphodiesterase 3 at 4 uM; procedure, shortened: as §2
[16] = Inhibition of AMPA receptor at 4 uM; procedure, shortened: as §3
[17] = system: Rattus norvegicus; test: Oral bioavailability in rat at 10 mg/kg; format: ADME, organism-based; settings: in vivo; procedure, shortened: as §4
[18] = Inhibition of phosphodiesterase 5 at 4 uM; procedure, shortened: as §2
[19] = Inhibition of KCa channel at 4 uM; procedure, shortened: as §3
[20] = target: D(3) dopamine receptor (Homo sapiens) (UniProt P35462); test: Inhibition of dopamine D3 receptor at 4 uM; procedure, shortened: as §2
Chain of D(3) dopamine receptor (Homo sapiens) (P35462 whole entry): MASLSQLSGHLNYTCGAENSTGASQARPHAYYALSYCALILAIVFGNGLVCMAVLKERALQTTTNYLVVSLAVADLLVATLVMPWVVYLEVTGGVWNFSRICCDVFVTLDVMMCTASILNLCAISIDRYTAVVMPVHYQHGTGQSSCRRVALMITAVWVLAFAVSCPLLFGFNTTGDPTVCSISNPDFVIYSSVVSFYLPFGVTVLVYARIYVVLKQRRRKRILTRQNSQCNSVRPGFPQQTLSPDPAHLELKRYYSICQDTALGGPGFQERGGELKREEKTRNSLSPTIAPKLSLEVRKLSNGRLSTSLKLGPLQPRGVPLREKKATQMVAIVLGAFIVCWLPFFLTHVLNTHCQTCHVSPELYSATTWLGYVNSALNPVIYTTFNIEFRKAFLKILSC

[21] = Inhibition of galanin receptor at 4 uM; procedure, shortened: as §2
[22] = target: Beta-1 adrenergic receptor (Homo sapiens) (UniProt P08588); test: Inhibition of adrenergic beta 1 receptor at 4 uM; procedure, shortened: as §2
[23] = Inhibition of Neurotensin receptor at 4 uM; procedure, shortened: as §2
[24] = target: Vasoactive intestinal polypeptide receptor 1 (Homo sapiens) (UniProt P32241); test: Inhibition of VPAC1 receptor at 4 uM; procedure, shortened: as §2
Chain of Vasoactive intestinal polypeptide receptor 1 (Homo sapiens) (P32241 whole entry): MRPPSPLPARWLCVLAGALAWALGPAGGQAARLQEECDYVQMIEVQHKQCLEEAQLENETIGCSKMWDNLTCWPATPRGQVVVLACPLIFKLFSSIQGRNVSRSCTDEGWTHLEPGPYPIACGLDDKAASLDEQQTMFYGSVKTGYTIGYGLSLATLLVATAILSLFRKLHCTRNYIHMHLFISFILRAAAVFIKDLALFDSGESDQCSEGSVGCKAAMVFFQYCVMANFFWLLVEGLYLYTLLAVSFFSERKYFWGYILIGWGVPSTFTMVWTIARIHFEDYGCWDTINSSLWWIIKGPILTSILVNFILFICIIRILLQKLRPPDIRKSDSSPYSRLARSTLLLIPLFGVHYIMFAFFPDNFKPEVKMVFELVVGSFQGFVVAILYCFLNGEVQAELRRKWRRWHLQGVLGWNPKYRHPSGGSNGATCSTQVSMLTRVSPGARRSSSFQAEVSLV

[25] = Inhibition of GABA-A at 4 uM; procedure, shortened: as §3
[26] = target: Endothelin-1 receptor (Homo sapiens) (UniProt P25101); test: Inhibition of endothelin ETA at 4 uM; procedure, shortened: as §2
Chain of Endothelin-1 receptor (Homo sapiens) (P25101 whole entry): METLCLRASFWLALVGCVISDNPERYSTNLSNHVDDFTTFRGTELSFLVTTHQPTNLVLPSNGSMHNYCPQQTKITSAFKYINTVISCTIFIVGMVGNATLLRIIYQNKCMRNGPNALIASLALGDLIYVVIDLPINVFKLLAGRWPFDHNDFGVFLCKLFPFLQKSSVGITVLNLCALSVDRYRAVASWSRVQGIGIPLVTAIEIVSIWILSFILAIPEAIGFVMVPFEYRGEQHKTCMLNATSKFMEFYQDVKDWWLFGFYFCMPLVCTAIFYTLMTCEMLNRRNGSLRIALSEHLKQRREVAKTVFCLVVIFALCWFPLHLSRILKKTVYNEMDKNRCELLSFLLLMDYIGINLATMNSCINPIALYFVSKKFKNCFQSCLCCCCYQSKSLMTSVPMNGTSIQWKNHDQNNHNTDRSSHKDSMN

[27] = Inhibition of Sodium channel site 2 at 4 uM; procedure, shortened: as §2
[28] = target: 5-hydroxytryptamine receptor 2A (Homo sapiens) (UniProt P28223); test: Inhibition of Serotonin 5HT2A receptor at 4 uM; procedure, shortened: as §2
Chain of 5-hydroxytryptamine receptor 2A (Homo sapiens) (P28223 whole entry): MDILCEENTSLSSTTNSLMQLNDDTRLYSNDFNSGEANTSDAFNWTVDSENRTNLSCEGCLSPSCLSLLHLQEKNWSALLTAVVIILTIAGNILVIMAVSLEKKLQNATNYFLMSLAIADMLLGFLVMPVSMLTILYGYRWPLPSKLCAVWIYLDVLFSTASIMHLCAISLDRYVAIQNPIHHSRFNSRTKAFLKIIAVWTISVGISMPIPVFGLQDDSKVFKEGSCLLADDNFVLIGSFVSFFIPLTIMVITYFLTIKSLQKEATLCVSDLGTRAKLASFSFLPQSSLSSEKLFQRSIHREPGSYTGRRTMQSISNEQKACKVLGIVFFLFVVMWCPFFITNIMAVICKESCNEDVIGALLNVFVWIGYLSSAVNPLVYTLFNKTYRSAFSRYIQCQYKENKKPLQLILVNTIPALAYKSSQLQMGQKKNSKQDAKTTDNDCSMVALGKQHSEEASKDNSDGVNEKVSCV

[29] = Inhibition of KATP channel at 4 uM; procedure, shortened: as §3
[30] = Inhibition of BGTX-insensitive N-neuronal receptor at 4 uM; procedure, shortened: as §3
[31] = target: Cannabinoid receptor 1 (Homo sapiens) (UniProt P21554); test: Inhibition of cannabinoid CB1 receptor at 4 uM; procedure, shortened: as §2
[32] = target: D(1A) dopamine receptor (Homo sapiens) (UniProt P21728); test: Inhibition of dopamine D1 receptor at 4 uM; procedure, shortened: as §2
[33] = Inhibition of protein kinase C at 4 uM; procedure, shortened: as §2
[34] = Half life in rat microsomes; format: ADME, Microsome
Procedure, shortened: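 Stability in human or rat liver microsomes; half-life (T1/2, min) of compound turnover reported.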

[35] = system: Rattus norvegicus; test: Ex vivo CRF-1 receptor occupancy in po dosed rat cortical homogenate assessed as inhibition of [I125]-sauvagine binding pretreated for 3 hrs; format: functional, organism-based
Procedure, shortened: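 Rats dosed orally at 1, 3 and 10 mg/kg; cortex taken at 3 h for ex vivo binding. Specific [125I]-sauvagine binding compared with vehicle-treated rats to give ex vivo ID50.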

[36] = Inhibition of Opiate receptor at 4 uM; procedure, shortened: as §2
[37] = Inhibition of adenosine A2 receptor at 4 uM; procedure, shortened: as §2
[38] = system: Rattus norvegicus; test: Toxicity in Sprague-Dawley rat assessed as effect on vertical activity at 30 mg/kg, po measured after 3 hrs for 1 hr; format: organism-based; set-up: dose 30 mg/kg, route oral; settings: in vivo
Procedure, shortened: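 Rats not habituated to the test environment, dosed orally at 3, 10 and 30 mg/kg. Spontaneous locomotor activity recorded after dosing: horizontal activity as movement time, plus vertical activity (rearing). Test run to exclude sedation.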

[39] = system: Rattus norvegicus; test: AUC (0 to 24 hrs) in rat at 10 mg/kg, po; format: ADME, organism-based, Plasma; set-up: time < 24 hr, dose 10 mg/kg, route oral; settings: in vivo
[40] = target: Platelet-activating factor receptor (Homo sapiens) (UniProt P25105); test: Inhibition of Platelet activating factor receptor at 4 uM; procedure, shortened: as §2
Chain of Platelet-activating factor receptor (Homo sapiens) (P25105 whole entry): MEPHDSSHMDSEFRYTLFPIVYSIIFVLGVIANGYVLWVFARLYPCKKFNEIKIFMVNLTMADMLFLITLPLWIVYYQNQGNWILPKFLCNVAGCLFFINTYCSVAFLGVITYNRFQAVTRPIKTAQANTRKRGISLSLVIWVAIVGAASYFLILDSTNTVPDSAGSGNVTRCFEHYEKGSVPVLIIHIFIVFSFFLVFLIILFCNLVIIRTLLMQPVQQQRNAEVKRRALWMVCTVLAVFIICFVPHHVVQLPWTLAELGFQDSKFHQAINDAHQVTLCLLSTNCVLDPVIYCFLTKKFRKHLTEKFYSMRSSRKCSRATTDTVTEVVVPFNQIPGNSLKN

[41] = target: Substance-P receptor (Homo sapiens) (UniProt P25103); test: Inhibition of Neurokinin NK1 receptor at 4 uM; procedure, shortened: as §3
Chain of Substance-P receptor (Homo sapiens) (P25103 whole entry): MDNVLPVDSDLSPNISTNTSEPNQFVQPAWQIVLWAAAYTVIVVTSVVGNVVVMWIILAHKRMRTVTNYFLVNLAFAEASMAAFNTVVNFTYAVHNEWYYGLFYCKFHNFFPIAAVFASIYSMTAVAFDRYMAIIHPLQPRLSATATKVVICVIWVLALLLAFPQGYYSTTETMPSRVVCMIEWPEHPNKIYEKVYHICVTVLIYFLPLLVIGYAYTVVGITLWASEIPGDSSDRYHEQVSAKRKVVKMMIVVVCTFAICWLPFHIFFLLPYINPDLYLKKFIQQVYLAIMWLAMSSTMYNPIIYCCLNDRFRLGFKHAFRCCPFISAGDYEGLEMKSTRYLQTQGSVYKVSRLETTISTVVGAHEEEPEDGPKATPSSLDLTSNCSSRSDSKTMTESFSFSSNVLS

CCC(CC)Nc1nc(C)c(-c2ccc(OC(F)(F)F)cc2OC)nc1OC
active: Activity [1] | Activity [8] Dose-dependent effect
2 h: half-life [34]
456 ng/mL: Cmax [14]
93 nM: IC50 [11]
2 mg/kg: ED50 ([35]; po, read-out: ID50 (the source's name))
4499 ng·h/mL: AUC [13] | AUC [39]
0.071 µg/mL: IC50 [35]
Non-toxic: Activity [38]
> 16%: inhibition [2] | inhibition [3] | inhibition [5] | inhibition [6] | inhibition [7] | inhibition [9] | inhibition [15] | inhibition [16] | inhibition [18] | inhibition [19] | inhibition [20] | inhibition [21] | inhibition [22] | inhibition [23] | inhibition [24] | inhibition [25] | inhibition [26] | inhibition [27] | inhibition [28] | inhibition [29] | inhibition [30] | inhibition [31] | inhibition [32] | inhibition [33] | inhibition [36] | inhibition [37] | inhibition [40] | inhibition [41]
12 mL/min/kg: CL/F [12]
5.4: Kp [10]
45%: bioavailability [4] | F [17]
